Screening data (PubChem BioAssay)
Shown is part of a subset that was picked to be rich in hits.
CHOP UPR activ – activators of apoptotic CHOP UPR arm, primary screen, cell-based, CHO-CHOP luciferase reporter, luminescence, uHTS; activation, % at 10 µM; actives 0.34% (n = 330,000); UPR activation; percent of tunicamycin response over DMSO baseline;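 active means at 10 µM dose, activation of 40% or more, normalized to positive control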;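 further: 100% = tunicamycin at 10 µg/mL and 0% = DMSO alone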
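System: CHO-CHOP luciferase reporter cell line; amount: 500 cells/well; buffer or medium: F12 medium containing 10% fetal bovine serum; incubation: 6 h compound exposure at 37 °C after overnight seeding; measured by: luciferase luminescence after 10 min with Steady-Glo reagent; evaluation: % reporter activation, DMSO baseline versus tunicamycin full activation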
T cruzi inh – inhibitors of intracellular T. cruzi growth, primary screen, luminescence, NIH3T3 host cells. T. cruzi beta-gal in NIH3T3, 90 h. actives 1.4% (n = 300,000). inhibition, % (test concentration not listed). AID 1885, 2009;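 active means mean inhibition across valid replicates above about 55%, limit read from the data; inconclusive means mean below that limit but half or more replicates reach it; inactive means mean below it, under half of replicates reach it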;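 further: signal also drops with host cell toxicity which is not excluded here; 0% = plate median of DMSO wells and 100% = zero luminescence signal; higher percent means less beta-gal luminescence so fewer parasites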
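compound dosing = single 50 nL compound addition per well in DMSO | material = NIH/3T3 host cells with β-galactosidase reporter T. cruzi | input = 5,000 host fibroblasts per well | timing = ≥90 h infection period, 3 h prior cell attachment | read-out basis = percent inhibition of parasite-derived β-gal signal | detection = GalScreen β-gal luminescence, detergent lysis, 60 min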
Dynein transport – inhibitors of GR-EGFP nuclear translocation, primary screen, dynein cargo transport inhibitor project, imaging, high-content, 3617.4 mouse cells; test concentration mostly 20 µM; stimulated with dexamethasone, 1 µM; active compounds read low; z-score, hits read low; actives 0.47% (n = 220,000); AID 1381, 2008;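 active means plate z-score of nuclear minus cytoplasmic receptor signal below a set negative limit, without overly bright fluorescence or cell loss, cut at about -3.5 in these data, passing the limit was not always enough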;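 further: z-score of nuclear minus cytoplasmic ring GR-EGFP intensity difference per well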
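Buffer or medium: tetracycline-free induction medium containing charcoal-stripped FBS / Reagent: dexamethasone agonist, 1.0 µM final, for 30 min / Technique: automated 10x imaging of fixed Hoechst-stained cells / Times: induction 48 h, compound 1 h, agonist 30 min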
UPR XBP1 act – activators of adaptive XBP1 UPR arm, primary screen, cell-based, CHO-XBP1 luciferase reporter, luminescence, uHTS. actives 0.33% (n = 330,000). activation, % at 20 µM. IRE1-XBP1 UPR activation; percent of tunicamycin response, DMSO as zero;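 active means versus positive control, 20 µM dose yields 30% or more activation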;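 further: 100% = tunicamycin at 10 µg/mL and 0% = DMSO only wells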
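Material: CHO cell line with stable XBP1 luciferase reporter; buffer or medium: F12 medium containing 10% fetal bovine serum; compound: single point, 20 µM final compound, 1% DMSO; incubation: 6 h treatment, 37 °C; measured by: glow luminescence from Steady-Glo reagent; evaluation: activation, % of tunicamycin; control set: tunicamycin high, DMSO low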
CHOP inhibitor – inhibitors of CHOP promoter induction, primary screen, cell-based, unfolded protein response, luciferase reporter | CHO-K1 CHOP-promoter luciferase, tunicamycin-induced, 15-18 h | inhibition, % at 10 µM | actives 3.8% (n = 220,000) | AID 2732, 2010;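 active means compounds that reduced the stress-induced luciferase reporter signal by more than about 70% of percent inhibition, limit read from the data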;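 further: 0% = tunicamycin plus vehicle and 100% = wells without tunicamycin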
Lmaj promast – Leishmania major promastigote growth inhibition, primary screen; Leishmania major promastigotes, resazurin fluorescence viability; inhibition, % at 10 µM; actives 9% (n = 200,000); in the data active means inhibition above about 50%;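 further: promastigotes grown with compound for 44 hours at 28 °C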
* hit, by the source's call; ? = inconclusive; nt = no result given.

SMILES | CHOP UPR activ | T cruzi inh | Dynein transport | UPR XBP1 act | CHOP inhibitor | Lmaj promast
COc1ccccc1NS(=O)(=O)c1cc(N)ccc1N1CCCC1 | 2 | nt | nt | -3 | nt | nt
Cc1nc2c(Br)cc(Br)cc2cc1O | 0 | 2 | -0.27 | -1 | 81* | -5
O=C(CN1CCN(Cc2ccccc2)CC1)Nc1ccc(Cl)cn1 | -2 | 25 | -0.059 | 1 | 37 | 53*
S=c1nc(-c2ccc(Br)cc2)oc2c1CCCC2 | 4 | -7 | 0.087 | 0 | -73 | -5
CC1C(c2ccccc2)N(C)C(c2ccccc2)C(C)C1(O)C#Cc1ccccc1 (configuration not stated) | -1 | nt | 0.19 | 2 | 31 | 69*
O=C(CSCc1c(Cl)cccc1Cl)Nc1ccccc1C(=O)N1CCOCC1 | 1 | -3 | -0.78 | -6 | -16 | 52*
Cc1ccc(-c2cc(C(=O)N/N=C/c3ccccc3)n[nH]2)o1 | 0 | -2 | nt | -2 | nt | nt
Cc1cc(Br)ccc1NC(=O)CN(C)C(=O)COc1cccc2c1OC(C)(C)C2 | 0 | 2 | nt | -2 | nt | nt
Cc1nc2ccc(NC(=O)c3cc(S(=O)(=O)N(C)c4ccccc4)ccc3Cl)cc2s1 | nt | -24 | -0.26 | nt | 57 | -6
CCOCCCNCC(=O)N1CCN(S(=O)(=O)c2ccc(C)cc2)CC1 | -2 | 16 | -1.3 | -3 | 46 | 88*
CC1CCC2(CC1)NC(=O)N(CC(=O)c1cn(CCC#N)c3ccccc13)C2=O (configuration not stated) | 0 | 13 | 0.62 | -2 | 12 | nt
CCC(C)c1ccc2oc(-c3ccc(NC(=O)Cn4cnc5c(=O)n(C)c(=O)n(C)c54)cc3)nc2c1 (configuration not stated) | 22 | 32 | 1.9 | 25 | 79* | 22
O=S1(=O)CC(O)C(N=Nc2c(O)n(Cc3ccccc3)c3ccccc23)C1 (configuration not stated) | 0 | 6 | 0.19 | -2 | 3 | nt
COc1cc(/C=C/C(=O)OCC(=O)N2CCC(C)CC2)ccc1O | 1 | -8 | nt | -1 | nt | nt
O=C(C1CC1)N1CCc2cc(S(=O)(=O)NC3CCN(Cc4ccccc4)CC3)ccc21 | 0 | 2 | 0.32 | -4 | 48 | 59*
Cc1cccc(C)c1NC(=O)COC(=O)c1cc[n+]([O-])cc1 | 1 | -19 | nt | -3 | nt | nt
COc1cc2c(cc1NC(=O)C(C)OC(=O)/C=C/c1ccc(OC(F)F)cc1)oc1ccccc12 (configuration not stated) | -1 | 0 | -0.6 | 0 | 25 | 80*
CCNC(=S)N(Cc1ccc(OC)cc1)C1CC(=O)N(c2ccc(OCC)cc2)C1=O (configuration not stated) | -2 | 21 | 0.71 | -3 | 73* | 10
Cc1cc(C)c(OCC(=O)N2CC=C(c3ccccc3)CC2)c(C)c1 | 1 | 3 | nt | -5 | nt | nt
O=C(CSc1nnc(CNc2ccccc2)o1)N1CCCc2ccccc21 | 0 | -14 | -0.69 | 0 | -3 | 29
COc1ccc(N(C)S(=O)(=O)c2cccc(C(=O)OCC(=O)c3c(N)n(C)c(=O)n(C)c3=O)c2)cc1 | 0 | nt | nt | 1 | nt | nt
CNCc1ccccc1Sc1cccc2ccccc12 | 0 | -20 | -0.17 | 0 | 28 | 79*
CSc1ncccc1C(=O)NNC(=O)c1ccc(NS(=O)(=O)c2cccs2)cc1 | 1 | -22 | nt | 4 | nt | nt
Clc1cnc(N/N=C/c2cccs2)c(Cl)c1 | 5 | -6 | -1.4 | -6 | 21 | -1
COc1ccccc1/C=N/NC(=O)Cn1cnc([N+](=O)[O-])n1 | -1 | -13 | -0.9 | -2 | 2 | 4
SMILES | CHOP UPR activ | T cruzi inh | Dynein transport | UPR XBP1 act | CHOP inhibitor | Lmaj promast
Cc1nc2ccccc2cc1OCc1ccccc1 | 6 | -12 | -1.1 | 7 | 55 | -1
COc1ccc(NC(=O)CCOc2ccccc2)cc1 | 8 | 4 | 1.5 | 1 | -22 | -1
CC1CCc2c(sc(NC(=S)NC(=O)c3ccccc3)c2C#N)C1 (configuration not stated) | 9 | -4 | -1.4 | 2 | 71* | nt
COc1ccc(/C=C/C(=O)NC(=S)Nc2ccc(C(=O)O)cc2)cc1 | nt | 0 | 0.61 | nt | -25 | 69*
COc1ccc(Cl)cc1NC(=S)N(Cc1cccnc1)Cc1ccco1 | -1 | 66* | -0.37 | 3 | 29 | 13
O=C(c1ccc(Cn2c(=S)[nH]c3ccccc3c2=O)cc1)N1CCN(c2ccccn2)CC1 | 6 | -1 | 0.86 | 1 | 42 | 100*
Cc1ccc2nc(Cl)c(/C=N/Nc3nc(C)cc(C)n3)c(=O)n2c1 | 1 | -20 | 0.21 | 1 | 18 | 57*
CCOC(=O)c1c(C)n(C)c2cc(-c3ccc(F)cc3)c(O)cc12 | 1 | 17 | -0.66 | -1 | 79* | -4
CC(Oc1cccc(Cl)c1)C(=O)Nc1ccc([N+](=O)[O-])cn1 (configuration not stated) | 1 | 8 | 0.14 | -5 | 64 | 61*
Cn1cc(Br)c(C(=O)N/N=C/c2cccc(OC3CSC3)c2)n1 | 8 | 10 | 0.039 | -1 | -29 | 5
Cc1cccc(NC(=O)CSCC(=O)N(C)Cc2c(F)cccc2Cl)c1 | 0 | 3 | nt | -3 | nt | nt
Cc1ccc2c(c1)N(CC(=O)NCCC1=CCCCC1)C(=O)c1cccnc1O2 | 0 | 14 | nt | -2 | nt | nt
O=c1cc(N2CCN(c3ccc(F)cc3)CC2)[nH]c(=O)n1C1CCCCC1 | -3 | -14 | 0.93 | -3 | 72* | 2
CC(O/N=C/c1ccccc1OC(F)F)C(=O)Nc1cccc(S(=O)(=O)N2CCOCC2)c1 (configuration not stated) | 4 | 9 | -0.67 | 0 | -33 | 51*
Cc1ccc(C(NC(=O)NC(C)c2ccccc2)C(Cl)(Cl)Cl)cc1F (configuration not stated) | 3 | 38 | -0.0006 | -3 | 87* | 30
CC1CCCCN1S(=O)(=O)c1ccc(C(=O)Nc2ccccc2-c2nc3ccccc3[nH]2)cc1 (configuration not stated) | 5 | 50 | 0.46 | -2 | 26 | 24
C=CCN1C(=O)S/C(=C/c2ccc(Sc3nc4ccccc4[nH]3)o2)C1=O | 1 | -15 | -0.85 | 0 | 38 | 41
CC(=O)c1cccc(NC(=O)C(C)OC(=O)Cc2c[nH]c3ccccc23)c1 (configuration not stated) | -1 | 5 | nt | 3 | nt | nt
